Reference: ChEMBL document CHEMBL5712886, “Discovery and Characterization of GSK2801, a Selective Chemical Probe for the Bromodomains BAZ2A and BAZ2B” (J Med Chem, 2016)
Calls of active or inactive are those of the source. No cut-off for these calls is given here.

What was measured:
[1] = target: T1, Bromodomain-containing protein 9 (Homo sapiens) (UniProt Q9H8M2); assay: Binding affinity to biotinylated C-terminal Avi/His-TEV-fused BRD9 (unknown origin) expressed in Escherichia coli by isothermal titration calorimetric analysis
T1 sequence (whole entry): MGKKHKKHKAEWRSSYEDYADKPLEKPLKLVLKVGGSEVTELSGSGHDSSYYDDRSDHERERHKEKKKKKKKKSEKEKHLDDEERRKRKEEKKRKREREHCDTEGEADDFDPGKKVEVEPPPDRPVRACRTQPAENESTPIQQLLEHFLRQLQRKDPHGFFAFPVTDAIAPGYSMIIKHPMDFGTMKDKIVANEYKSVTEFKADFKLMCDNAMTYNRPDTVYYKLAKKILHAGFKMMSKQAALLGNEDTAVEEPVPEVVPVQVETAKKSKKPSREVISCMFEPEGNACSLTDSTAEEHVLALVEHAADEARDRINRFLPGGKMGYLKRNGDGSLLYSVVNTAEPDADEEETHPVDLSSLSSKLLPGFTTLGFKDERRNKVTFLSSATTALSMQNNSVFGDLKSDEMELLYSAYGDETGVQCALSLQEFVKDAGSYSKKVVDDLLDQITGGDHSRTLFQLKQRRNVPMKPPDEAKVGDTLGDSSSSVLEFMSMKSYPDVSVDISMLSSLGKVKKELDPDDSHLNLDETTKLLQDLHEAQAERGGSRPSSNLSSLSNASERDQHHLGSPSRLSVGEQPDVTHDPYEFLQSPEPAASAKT

[2] = target: T1, Bromodomain-containing protein 9 (Homo sapiens); assay: Binding affinity to biotinylated BRD9 (unknown origin) expressed in Escherichia coli at 0.2 to 1 uM by Biolayer Interferometric analysis; conditions: dose 0.2-1 µM
Method in brief: (§1)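 Bromodomains carrying a BirA biotin ligase targeting sequence, coexpressed with BirA in bacteria to give homogeneous in vivo biotin labelling, checked by mass spectrometry. Biotinylated proteins probed by biolayer interferometry with compound at two concentrations, 0.2 and 1.0 μM.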

[3] = target: Histone-lysine N-methyltransferase ASH1L (Homo sapiens) (UniProt Q9NR48); assay: Binding affinity to biotinylated ASH1L bromodomain (unknown origin) expressed in Escherichia coli at 0.2 to 1 uM by Biolayer Interferometric analysis; conditions: dose 0.2-1 µM; method in brief: as §1
[4] = target: ATPase family AAA domain-containing protein 2 (Homo sapiens) (UniProt Q6PL18); assay: Binding affinity to biotinylated ATAD2 (unknown origin) expressed in Escherichia coli at 0.2 to 1 uM by Biolayer Interferometric analysis; conditions: dose 0.2-1 µM; method in brief: as §1
[5] = target: Tyrosine-protein kinase BAZ1B (Homo sapiens) (UniProt Q9UIG0); assay: Binding affinity to biotinylated BAZ1B (unknown origin) expressed in Escherichia coli at 0.2 to 1 uM by Biolayer Interferometric analysis; conditions: dose 0.2-1 µM; method in brief: as §1
[6] = target: Bromodomain-containing protein 1 (Homo sapiens) (UniProt O95696); assay: Binding affinity to biotinylated BRD1 (unknown origin) expressed in Escherichia coli at 0.2 to 1 uM by Biolayer Interferometric analysis; conditions: dose 0.2-1 µM; method in brief: as §1
[7] = target: Bromodomain-containing protein 2 (Homo sapiens) (UniProt P25440); assay: Binding affinity to biotinylated BRD2 bromodomain-1 (unknown origin) expressed in Escherichia coli at 0.2 to 1 uM by Biolayer Interferometric analysis; conditions: dose 0.2-1 µM; method in brief: as §1
Bromodomain-containing protein 2 (Homo sapiens), sequence (P25440 whole entry, looked up): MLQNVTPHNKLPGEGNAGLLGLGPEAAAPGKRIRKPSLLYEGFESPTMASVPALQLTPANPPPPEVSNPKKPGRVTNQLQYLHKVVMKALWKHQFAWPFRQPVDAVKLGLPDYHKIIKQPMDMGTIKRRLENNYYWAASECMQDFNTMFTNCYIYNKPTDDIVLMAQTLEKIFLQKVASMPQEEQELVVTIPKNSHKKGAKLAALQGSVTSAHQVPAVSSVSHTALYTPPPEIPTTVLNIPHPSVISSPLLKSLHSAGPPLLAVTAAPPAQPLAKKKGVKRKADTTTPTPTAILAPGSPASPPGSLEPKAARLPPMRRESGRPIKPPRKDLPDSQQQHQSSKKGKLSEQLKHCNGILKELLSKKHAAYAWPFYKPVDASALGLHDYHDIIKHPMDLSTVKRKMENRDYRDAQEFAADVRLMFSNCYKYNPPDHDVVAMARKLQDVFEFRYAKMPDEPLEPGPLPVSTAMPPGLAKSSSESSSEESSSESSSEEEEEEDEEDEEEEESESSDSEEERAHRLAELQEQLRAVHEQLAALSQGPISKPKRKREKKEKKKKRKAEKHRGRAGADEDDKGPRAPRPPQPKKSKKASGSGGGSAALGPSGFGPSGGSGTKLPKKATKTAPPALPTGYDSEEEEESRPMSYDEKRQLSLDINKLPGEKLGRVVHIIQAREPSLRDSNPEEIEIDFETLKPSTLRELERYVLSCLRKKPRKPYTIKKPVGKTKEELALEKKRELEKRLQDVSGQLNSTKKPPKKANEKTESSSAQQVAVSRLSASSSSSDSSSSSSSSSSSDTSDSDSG

[8] = target: Bromodomain-containing protein 2 (Homo sapiens) (UniProt P25440); assay: Binding affinity to biotinylated BRD2 bromodomain-2 (unknown origin) expressed in Escherichia coli at 0.2 to 1 uM by Biolayer Interferometric analysis; conditions: dose 0.2-1 µM; method in brief: as §1
[9] = target: Bromodomain-containing protein 3 (Homo sapiens) (UniProt Q15059); assay: Binding affinity to biotinylated BRD3 bromodomain-1 (unknown origin) expressed in Escherichia coli at 0.2 to 1 uM by Biolayer Interferometric analysis; conditions: dose 0.2-1 µM; method in brief: as §1
Bromodomain-containing protein 3 (Homo sapiens), sequence (Q15059 2-726 limits assumed): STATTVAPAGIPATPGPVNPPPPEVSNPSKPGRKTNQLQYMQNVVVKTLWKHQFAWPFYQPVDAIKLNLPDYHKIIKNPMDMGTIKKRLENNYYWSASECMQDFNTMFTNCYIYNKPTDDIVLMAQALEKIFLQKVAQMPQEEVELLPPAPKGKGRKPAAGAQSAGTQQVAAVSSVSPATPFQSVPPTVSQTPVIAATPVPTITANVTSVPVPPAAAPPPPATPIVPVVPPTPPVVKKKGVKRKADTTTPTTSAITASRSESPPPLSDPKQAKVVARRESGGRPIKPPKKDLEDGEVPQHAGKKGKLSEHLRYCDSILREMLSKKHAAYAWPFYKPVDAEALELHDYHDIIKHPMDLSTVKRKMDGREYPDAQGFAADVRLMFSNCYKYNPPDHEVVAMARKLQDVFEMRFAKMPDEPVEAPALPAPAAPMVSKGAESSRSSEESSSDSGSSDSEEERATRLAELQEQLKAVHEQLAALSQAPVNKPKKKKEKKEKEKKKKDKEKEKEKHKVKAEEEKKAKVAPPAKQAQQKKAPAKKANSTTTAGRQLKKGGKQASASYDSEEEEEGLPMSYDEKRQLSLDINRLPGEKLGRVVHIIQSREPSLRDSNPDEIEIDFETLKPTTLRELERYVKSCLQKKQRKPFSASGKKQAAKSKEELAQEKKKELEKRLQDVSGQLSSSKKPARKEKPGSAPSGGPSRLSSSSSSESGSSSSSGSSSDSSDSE

[10] = target: Bromodomain-containing protein 3 (Homo sapiens) (UniProt Q15059); assay: Binding affinity to biotinylated BRD3 bromodomain-2 (unknown origin) expressed in Escherichia coli at 0.2 to 1 uM by Biolayer Interferometric analysis; conditions: dose 0.2-1 µM; method in brief: as §1
[11] = target: Bromodomain-containing protein 4 (Homo sapiens) (UniProt O60885); assay: Binding affinity to biotinylated BRD4 bromodomain-1 (unknown origin) expressed in Escherichia coli at 0.2 to 1 uM by Biolayer Interferometric analysis; conditions: dose 0.2-1 µM; method in brief: as §1
[12] = target: Bromodomain-containing protein 4 (Homo sapiens) (UniProt O60885); assay: Binding affinity to biotinylated BRD4 bromodomain-2 (unknown origin) expressed in Escherichia coli at 0.2 to 1 uM by Biolayer Interferometric analysis; conditions: dose 0.2-1 µM; method in brief: as §1
[13] = target: Bromodomain-containing protein 7 (Homo sapiens) (UniProt Q9NPI1); assay: Binding affinity to biotinylated BRD7 (unknown origin) expressed in Escherichia coli at 0.2 to 1 uM by Biolayer Interferometric analysis; conditions: dose 0.2-1 µM; method in brief: as §1
[14] = target: Bromodomain testis-specific protein (Homo sapiens) (UniProt Q58F21); assay: Binding affinity to biotinylated BRDT bromodomain-1 (unknown origin) expressed in Escherichia coli at 0.2 to 1 uM by Biolayer Interferometric analysis; conditions: dose 0.2-1 µM; method in brief: as §1
[15] = target: Bromodomain testis-specific protein (Homo sapiens) (UniProt Q58F21); assay: Binding affinity to biotinylated BRDT bromodomain-2 (unknown origin) expressed in Escherichia coli at 0.2 to 1 uM by Biolayer Interferometric analysis; conditions: dose 0.2-1 µM; method in brief: as §1
Peregrin (Homo sapiens) = Peregrin (Homo sapiens) (UniProt P55201); assay: Binding affinity to biotinylated BRPF1 bromodomain-1 (unknown origin) expressed in Escherichia coli at 0.2 to 1 uM by Biolayer Interferometric analysis; conditions: dose 0.2-1 µM; method in brief: as §1
[16] = target: Bromodomain and WD repeat-containing protein 3 (Homo sapiens) (UniProt Q6RI45); assay: Binding affinity to biotinylated BRWD3 bromodomain-2 (unknown origin) expressed in Escherichia coli at 0.2 to 1 uM by Biolayer Interferometric analysis; conditions: dose 0.2-1 µM; method in brief: as §1
[17] = target: Chromatin remodeling regulator CECR2 (Homo sapiens) (UniProt Q9BXF3); assay: Binding affinity to biotinylated CECR2 (unknown origin) expressed in Escherichia coli at 0.2 to 1 uM by Biolayer Interferometric analysis; conditions: dose 0.2-1 µM; method in brief: as §1
[18] = target: CREB-binding protein (Homo sapiens) (UniProt Q92793); assay: Binding affinity to biotinylated CREBBP (unknown origin) expressed in Escherichia coli at 0.2 to 1 uM by Biolayer Interferometric analysis; conditions: dose 0.2-1 µM; method in brief: as §1
[19] = target: Histone acetyltransferase p300 (Homo sapiens) (UniProt Q09472); assay: Binding affinity to biotinylated EP300 (unknown origin) expressed in Escherichia coli at 0.2 to 1 uM by Biolayer Interferometric analysis; conditions: dose 0.2-1 µM; method in brief: as §1
[20] = target: Nucleosome-remodeling factor subunit BPTF (Homo sapiens) (UniProt Q12830); assay: Binding affinity to biotinylated FALZ (unknown origin) expressed in Escherichia coli at 0.2 to 1 uM by Biolayer Interferometric analysis; conditions: dose 0.2-1 µM; method in brief: as §1
[21] = target: Histone acetyltransferase KAT2A (Homo sapiens) (UniProt Q92830); assay: Binding affinity to biotinylated GCN5L2 (unknown origin) expressed in Escherichia coli at 0.2 to 1 uM by Biolayer Interferometric analysis; conditions: dose 0.2-1 µM; method in brief: as §1
[22] = target: ATPase family AAA domain-containing protein 2B (Homo sapiens) (UniProt Q9ULI0); assay: Binding affinity to biotinylated KIAA1240 (unknown origin) expressed in Escherichia coli at 0.2 to 1 uM by Biolayer Interferometric analysis; conditions: dose 0.2-1 µM; method in brief: as §1
[23] = target: Protein polybromo-1 (Homo sapiens) (UniProt Q86U86); assay: Binding affinity to biotinylated PB1 bromodomain-1 (unknown origin) expressed in Escherichia coli at 0.2 to 1 uM by Biolayer Interferometric analysis; conditions: dose 0.2-1 µM; method in brief: as §1
Protein polybromo-1 (Homo sapiens), sequence (Q86U86 whole entry): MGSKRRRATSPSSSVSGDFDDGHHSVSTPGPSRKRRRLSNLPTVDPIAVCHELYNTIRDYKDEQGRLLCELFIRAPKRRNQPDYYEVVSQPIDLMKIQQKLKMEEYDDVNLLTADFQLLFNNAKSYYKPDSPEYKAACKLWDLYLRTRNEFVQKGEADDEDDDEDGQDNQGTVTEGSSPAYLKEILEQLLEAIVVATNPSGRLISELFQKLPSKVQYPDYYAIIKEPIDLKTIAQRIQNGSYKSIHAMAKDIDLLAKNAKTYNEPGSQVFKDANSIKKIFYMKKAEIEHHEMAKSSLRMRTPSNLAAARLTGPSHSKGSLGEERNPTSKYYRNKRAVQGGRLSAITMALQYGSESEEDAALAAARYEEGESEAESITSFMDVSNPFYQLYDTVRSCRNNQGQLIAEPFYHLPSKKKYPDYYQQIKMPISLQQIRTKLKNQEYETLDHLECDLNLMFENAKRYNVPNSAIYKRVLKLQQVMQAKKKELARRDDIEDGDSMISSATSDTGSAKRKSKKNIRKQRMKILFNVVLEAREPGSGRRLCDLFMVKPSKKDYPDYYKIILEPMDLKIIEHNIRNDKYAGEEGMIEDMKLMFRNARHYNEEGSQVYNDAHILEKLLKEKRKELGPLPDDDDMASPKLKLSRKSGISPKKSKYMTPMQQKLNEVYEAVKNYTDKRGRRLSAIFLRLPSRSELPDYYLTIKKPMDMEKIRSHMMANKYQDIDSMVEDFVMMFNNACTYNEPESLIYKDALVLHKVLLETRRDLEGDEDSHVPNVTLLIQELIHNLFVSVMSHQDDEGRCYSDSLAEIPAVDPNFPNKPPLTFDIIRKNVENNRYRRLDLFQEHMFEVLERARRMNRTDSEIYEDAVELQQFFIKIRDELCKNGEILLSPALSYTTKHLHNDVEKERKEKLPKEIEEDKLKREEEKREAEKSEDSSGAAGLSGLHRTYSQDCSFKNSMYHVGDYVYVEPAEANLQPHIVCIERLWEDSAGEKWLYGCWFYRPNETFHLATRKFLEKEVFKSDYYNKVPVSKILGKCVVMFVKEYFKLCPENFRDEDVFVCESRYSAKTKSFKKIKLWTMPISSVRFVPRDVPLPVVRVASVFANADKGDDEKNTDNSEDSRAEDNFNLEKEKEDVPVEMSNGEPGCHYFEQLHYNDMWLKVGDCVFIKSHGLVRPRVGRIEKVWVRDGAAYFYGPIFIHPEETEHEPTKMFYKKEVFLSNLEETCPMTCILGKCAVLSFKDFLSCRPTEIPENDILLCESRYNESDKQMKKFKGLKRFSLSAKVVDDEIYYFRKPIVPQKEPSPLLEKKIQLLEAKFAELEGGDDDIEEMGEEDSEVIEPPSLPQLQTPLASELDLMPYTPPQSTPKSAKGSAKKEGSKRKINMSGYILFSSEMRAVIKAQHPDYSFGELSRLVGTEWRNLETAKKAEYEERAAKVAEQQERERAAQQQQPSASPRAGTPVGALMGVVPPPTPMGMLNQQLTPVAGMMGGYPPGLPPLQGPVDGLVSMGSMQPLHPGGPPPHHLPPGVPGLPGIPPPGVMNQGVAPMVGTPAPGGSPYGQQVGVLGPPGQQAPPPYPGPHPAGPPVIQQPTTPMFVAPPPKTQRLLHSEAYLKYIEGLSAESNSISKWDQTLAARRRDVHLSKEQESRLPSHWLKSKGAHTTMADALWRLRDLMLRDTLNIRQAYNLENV

[24] = target: Protein polybromo-1 (Homo sapiens) (UniProt Q86U86); assay: Binding affinity to biotinylated PB1 bromodomain-2 (unknown origin) expressed in Escherichia coli at 0.2 to 1 uM by Biolayer Interferometric analysis; conditions: dose 0.2-1 µM; method in brief: as §1
[25] = target: Protein polybromo-1 (Homo sapiens) (UniProt Q86U86); assay: Binding affinity to biotinylated PB1 bromodomain-4 (unknown origin) expressed in Escherichia coli at 0.2 to 1 uM by Biolayer Interferometric analysis; conditions: dose 0.2-1 µM; method in brief: as §1
[26] = target: Protein polybromo-1 (Homo sapiens) (UniProt Q86U86); assay: Binding affinity to biotinylated PB1 bromodomain-5 (unknown origin) expressed in Escherichia coli at 0.2 to 1 uM by Biolayer Interferometric analysis; conditions: dose 0.2-1 µM; method in brief: as §1
[27] = target: Protein polybromo-1 (Homo sapiens) (UniProt Q86U86); assay: Binding affinity to biotinylated PB1 bromodomain-6 (unknown origin) expressed in Escherichia coli at 0.2 to 1 uM by Biolayer Interferometric analysis; conditions: dose 0.2-1 µM; method in brief: as §1
[28] = target: Histone acetyltransferase KAT2B (Homo sapiens) (UniProt Q92831); assay: Binding affinity to biotinylated PCAF (unknown origin) expressed in Escherichia coli at 0.2 to 1 uM by Biolayer Interferometric analysis; conditions: dose 0.2-1 µM; method in brief: as §1
[29] = target: PH-interacting protein (Homo sapiens) (UniProt Q8WWQ0); assay: Binding affinity to biotinylated PHIP (unknown origin) expressed in Escherichia coli at 0.2 to 1 uM by Biolayer Interferometric analysis; conditions: dose 0.2-1 µM; method in brief: as §1
[30] = target: SWI/SNF-related matrix-associated actin-dependent regulator of chromatin subfamily A member 2 (Homo sapiens, UniProt P51531); assay: Binding affinity to biotinylated SMARCA2 (unknown origin) expressed in Escherichia coli at 0.2 to 1 uM by Biolayer Interferometric analysis; conditions: dose 0.2-1 µM; method in brief: as §1
[31] = target: SWI/SNF-related matrix-associated actin-dependent regulator of chromatin subfamily A member 4 (Homo sapiens, UniProt P51532); assay: Binding affinity to biotinylated SMARCA4 (unknown origin) expressed in Escherichia coli at 0.2 to 1 uM by Biolayer Interferometric analysis; conditions: dose 0.2-1 µM; method in brief: as §1
[32] = target: Transcription initiation factor TFIID subunit 1 (Homo sapiens) (UniProt P21675); assay: Binding affinity to biotinylated TAF1 bromodomain-1 (unknown origin) expressed in Escherichia coli at 0.2 to 1 uM by Biolayer Interferometric analysis; conditions: dose 0.2-1 µM; method in brief: as §1
Transcription initiation factor TFIID subunit 1 (Homo sapiens), sequence (P21675 whole entry): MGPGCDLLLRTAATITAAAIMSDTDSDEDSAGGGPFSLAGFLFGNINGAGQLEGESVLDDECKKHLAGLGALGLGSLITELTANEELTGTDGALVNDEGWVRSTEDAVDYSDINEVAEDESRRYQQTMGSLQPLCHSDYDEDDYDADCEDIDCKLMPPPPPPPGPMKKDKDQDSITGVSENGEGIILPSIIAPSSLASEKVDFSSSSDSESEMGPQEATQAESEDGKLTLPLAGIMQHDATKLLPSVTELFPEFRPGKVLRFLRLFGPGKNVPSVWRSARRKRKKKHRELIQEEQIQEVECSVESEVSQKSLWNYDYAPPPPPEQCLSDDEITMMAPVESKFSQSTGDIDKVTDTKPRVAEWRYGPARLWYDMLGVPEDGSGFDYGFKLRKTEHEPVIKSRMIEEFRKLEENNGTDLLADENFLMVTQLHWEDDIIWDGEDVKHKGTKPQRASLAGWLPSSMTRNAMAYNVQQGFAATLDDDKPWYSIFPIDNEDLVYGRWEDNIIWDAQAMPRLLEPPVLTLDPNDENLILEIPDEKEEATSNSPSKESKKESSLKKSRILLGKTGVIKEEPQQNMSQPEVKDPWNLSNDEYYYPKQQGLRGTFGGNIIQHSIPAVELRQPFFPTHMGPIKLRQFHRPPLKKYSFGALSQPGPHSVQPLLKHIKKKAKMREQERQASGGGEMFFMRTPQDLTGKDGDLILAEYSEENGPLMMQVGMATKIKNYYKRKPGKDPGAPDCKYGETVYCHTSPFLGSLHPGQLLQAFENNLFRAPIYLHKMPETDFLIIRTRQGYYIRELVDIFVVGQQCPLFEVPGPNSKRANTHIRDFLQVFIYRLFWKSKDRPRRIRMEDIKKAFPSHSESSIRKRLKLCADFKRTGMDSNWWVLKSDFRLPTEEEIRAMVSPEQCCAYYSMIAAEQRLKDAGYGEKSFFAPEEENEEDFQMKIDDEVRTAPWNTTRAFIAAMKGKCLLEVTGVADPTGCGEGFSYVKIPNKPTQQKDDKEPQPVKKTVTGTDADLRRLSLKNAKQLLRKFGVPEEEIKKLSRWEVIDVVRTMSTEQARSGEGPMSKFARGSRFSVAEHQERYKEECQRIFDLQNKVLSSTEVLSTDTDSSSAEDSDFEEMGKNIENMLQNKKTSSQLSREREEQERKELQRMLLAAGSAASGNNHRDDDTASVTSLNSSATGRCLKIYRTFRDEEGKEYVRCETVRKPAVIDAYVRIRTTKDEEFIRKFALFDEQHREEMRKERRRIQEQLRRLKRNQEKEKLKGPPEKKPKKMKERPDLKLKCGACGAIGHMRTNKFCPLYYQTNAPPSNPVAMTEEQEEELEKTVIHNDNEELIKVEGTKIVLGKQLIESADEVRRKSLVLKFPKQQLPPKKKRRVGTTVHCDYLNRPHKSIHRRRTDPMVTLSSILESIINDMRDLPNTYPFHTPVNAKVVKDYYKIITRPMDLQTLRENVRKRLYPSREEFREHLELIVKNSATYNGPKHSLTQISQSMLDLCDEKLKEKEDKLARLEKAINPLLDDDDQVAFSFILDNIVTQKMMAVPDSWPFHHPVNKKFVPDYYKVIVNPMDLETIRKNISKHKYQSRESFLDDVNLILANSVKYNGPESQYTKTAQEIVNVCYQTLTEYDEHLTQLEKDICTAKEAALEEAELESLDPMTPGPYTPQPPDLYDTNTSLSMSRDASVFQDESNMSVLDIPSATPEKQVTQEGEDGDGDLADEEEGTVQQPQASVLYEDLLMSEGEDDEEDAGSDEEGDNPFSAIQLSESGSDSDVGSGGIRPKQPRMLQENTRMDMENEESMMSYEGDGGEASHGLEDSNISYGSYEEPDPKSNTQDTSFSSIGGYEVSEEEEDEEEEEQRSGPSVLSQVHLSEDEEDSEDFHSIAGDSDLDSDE

[33] = target: Transcription initiation factor TFIID subunit 1 (Homo sapiens) (UniProt P21675); assay: Binding affinity to biotinylated TAF1 bromodomain-2 (unknown origin) expressed in Escherichia coli at 0.2 to 1 uM by Biolayer Interferometric analysis; conditions: dose 0.2-1 µM; method in brief: as §1
[34] = target: Transcription initiation factor TFIID subunit 1-like (Homo sapiens) (UniProt Q8IZX4); assay: Binding affinity to biotinylated TAF1L bromodomain-1 (unknown origin) expressed in Escherichia coli at 0.2 to 1 uM by Biolayer Interferometric analysis; conditions: dose 0.2-1 µM; method in brief: as §1
[35] = target: Transcription intermediary factor 1-alpha (Homo sapiens) (UniProt O15164); assay: Binding affinity to biotinylated TIF1 bromodomain-1 (unknown origin) expressed in Escherichia coli at 0.2 to 1 uM by Biolayer Interferometric analysis; conditions: dose 0.2-1 µM; method in brief: as §1
[36] = target: Transcription intermediary factor 1-beta (Homo sapiens) (UniProt Q13263); assay: Binding affinity to biotinylated TRIM28 (unknown origin) expressed in Escherichia coli at 0.2 to 1 uM by Biolayer Interferometric analysis; conditions: dose 0.2-1 µM; method in brief: as §1
[37] = target: Bromodomain and WD repeat-containing protein 1 (Homo sapiens) (UniProt Q9NSI6); assay: Binding affinity to biotinylated WDR9 (unknown origin) expressed in Escherichia coli at 0.2 to 1 uM by Biolayer Interferometric analysis; conditions: dose 0.2-1 µM; method in brief: as §1
[38] = target: Nuclear body protein SP140 (Homo sapiens) (UniProt Q13342); assay: Binding affinity to biotinylated SP140 (unknown origin) expressed in Escherichia coli at 0.2 to 1 uM by Biolayer Interferometric analysis; conditions: dose 0.2-1 µM; method in brief: as §1

Kb [1]: 0.826 10^6/M
Activity [2]: Active
Activity [3]: inactive
Activity [4]: inactive
Activity [5]: inactive
Activity [6]: inactive
Activity [7]: inactive
Activity [8]: inactive
Activity [9]: inactive
Activity [10]: inactive
Activity [11]: inactive
Activity [12]: inactive
Activity [13]: inactive
Activity [14]: inactive
Activity [15]: inactive
Activity (Peregrin (Homo sapiens)): inactive
Activity [16]: inactive
Activity [17]: inactive
Activity [18]: inactive
Activity [19]: inactive
Activity [20]: inactive
Activity [21]: inactive
Activity [22]: inactive
Activity [23]: inactive
Activity [24]: inactive
Activity [25]: inactive
Activity [26]: inactive
Activity [27]: inactive
Activity [28]: inactive
Activity [29]: inactive
Activity [30]: inactive
Activity [31]: inactive
Activity [32]: inactive
Activity [33]: inactive
Activity [34]: inactive
Activity [35]: inactive
Activity [36]: inactive
Activity [37]: inactive
Activity [38]: inactive
Structure (SMILES): CCCOc1ccn2c(C(C)=O)cc(-c3ccccc3S(C)(=O)=O)c2c1
